Shown are actives, neighbours in structure and some others; about 2.3% of the full set was active somewhere.
TRPC4 PAM: positive allosteric modulators of TRPC4, primary screen, cell-based, mouse TRPC4beta, HEK293 mu-opioid, Fluo-4 calcium | AID 2227, 2009 | B-score at 10 µM | 310,000 tested, 0.42% active | Short transient receptor potential channel 4 (Mus musculus), Q9QUQ5 | DAMGO EC20, Fluo-4 Ca2+ flux; hits give high values;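 active = B-score of calcium response area above 5 SD of library B-scores, with initial fluorescence ratio within 5 SD of library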;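 note: B-score of integrated fluorescence ratio over time as area under calcium response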
Target sequence (Q9QUQ5 whole entry, looked up): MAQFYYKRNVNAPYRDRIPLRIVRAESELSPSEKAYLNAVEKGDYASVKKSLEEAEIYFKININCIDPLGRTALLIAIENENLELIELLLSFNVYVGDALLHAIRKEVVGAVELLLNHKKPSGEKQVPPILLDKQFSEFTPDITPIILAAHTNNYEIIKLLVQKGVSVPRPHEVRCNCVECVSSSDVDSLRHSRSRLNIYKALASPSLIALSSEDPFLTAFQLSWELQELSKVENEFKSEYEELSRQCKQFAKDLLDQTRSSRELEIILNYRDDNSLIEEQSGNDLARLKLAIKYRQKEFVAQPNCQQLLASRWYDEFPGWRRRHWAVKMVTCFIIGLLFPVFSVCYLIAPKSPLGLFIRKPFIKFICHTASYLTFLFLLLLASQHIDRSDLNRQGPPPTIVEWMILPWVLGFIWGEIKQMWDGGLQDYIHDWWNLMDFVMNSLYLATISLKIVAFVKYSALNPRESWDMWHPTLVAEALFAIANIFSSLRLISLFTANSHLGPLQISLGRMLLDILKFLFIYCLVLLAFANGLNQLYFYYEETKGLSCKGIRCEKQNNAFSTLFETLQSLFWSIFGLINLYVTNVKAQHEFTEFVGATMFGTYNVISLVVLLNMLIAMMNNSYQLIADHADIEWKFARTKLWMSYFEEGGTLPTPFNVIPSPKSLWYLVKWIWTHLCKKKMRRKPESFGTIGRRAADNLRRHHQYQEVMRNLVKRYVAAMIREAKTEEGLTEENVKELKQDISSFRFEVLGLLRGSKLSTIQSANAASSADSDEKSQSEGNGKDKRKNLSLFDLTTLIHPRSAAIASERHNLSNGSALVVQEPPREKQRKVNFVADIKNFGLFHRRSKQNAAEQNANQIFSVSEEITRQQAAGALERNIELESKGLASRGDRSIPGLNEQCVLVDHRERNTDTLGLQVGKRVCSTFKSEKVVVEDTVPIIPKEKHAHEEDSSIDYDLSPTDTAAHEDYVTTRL
TRPC6 inhibitor: mouse TRPC6 channel inhibitors, primary screen, cell-based, HEK293, membrane potential dye; ACh-evoked depolarization; hits give low values; B-score at 10 µM; 310,000 tested, 1.1% active; AID 2553, 2010;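 active = B-score under library mean minus 3 SD, initial fluorescence not abnormally high, positive integrated signal ratio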;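 note: B-score derived from integrated fluorescence ratio over the kinetic read; more negative B-score means stronger inhibition of depolarization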
TRPC4 agonist: activators of mouse TRPC4 channel, primary screen, Fluo4 calcium, HEK293 TRPC4beta/mu-opioid cells | B-score at 10 µM | AID 2237, 2010 | Fluo4 calcium fluorescence; hits give high values | 310,000 tested, 0.49% active | Short transient receptor potential channel 4 (Mus musculus), Q9QUQ5;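 active = B-score above 5 SD of library B-scores, and initial fluorescence ratio not above library mean plus 5 SD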;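 note: positive B-score marks a calcium rise read as TRPC4 activation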
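Material: TRPC4beta and mu-opioid receptor HEK293 stable cells | Incubation: 45 min room-temperature Fluo4 loading, 110 s read | Detection: Kinetic Fluo4 calcium fluorescence | Measure: Integrated baseline-normalised fluorescence ratio, converted to per-well B score | Benchmarks: Low control buffer alone, high control maximal DAMGO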
TRPC6 activator: mouse TRPC6 channel activators, primary screen, cell-based, HEK293, membrane potential dye; Short transient receptor potential channel 6 (Mus musculus), Q61143; HEK293-TRPC6 membrane potential dye fluorescence; hits give high values; B-score at 10 µM; 310,000 tested, 0.13% active; AID 2550, 2010;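 active = B-score of the integrated fluorescence ratio above library mean plus 3 SD, and starting fluorescence ratio within library mean plus 5 SD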;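 note: higher score means more depolarization so channel activation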
TRPC4 inh: inhibitors of mouse TRPC4 channel, primary screen, Fluo4 calcium, HEK293 TRPC4beta/mu-opioid cells; AID 2247, 2010; 300,000 tested, 0.39% active; DAMGO-evoked Fluo4 calcium flux; hits give low values; B-score at 10 µM;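 active = B-score over 3 SD under the library average, no early fluorescence shift, positive overall ratio signal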
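Assay system: TRPC4beta/mu-opioid receptor HEK293 cell line; compound dosing: single concentration per test compound; detection: Fluo4 Ca2+ flux fluorescence; evaluation: per-well B score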
Numbers without * were called inactive; i = inactive; . = not tested or not shown.

SMILES | TRPC4 PAM | TRPC6 inhibitor | TRPC4 agonist | TRPC6 activator | TRPC4 inh
Cn1c(=O)c2c(nc(CN3CCc4ccccc4C3)n2Cc2ccc(F)cc2)n(C)c1=O | 23* | i | i | i | i
O=C(CCN1CCN(CCO)CC1)Nc1ccc(OCc2ccccc2)cc1 | i | i | i | i | i
COc1ccccc1NC(=O)C1(c2ccccc2)CCCC1 | 13* | i | i | i | i
COC(=O)c1cc(N2CCN(C)CC2)nc2ccccc12 | 17* | i | i | i | i
O=C1/C(=C/c2ccncc2)SC(=S)N1Cc1ccccc1 | 12* | i | i | i | i
O=C(COc1coc(CN2CCCc3ccccc32)cc1=O)Nc1ccc([N+](=O)[O-])cc1 | i | i | i | i | i
Cc1ccc(SCCNCc2ccco2)cc1 | 10* | i | i | i | i
O=C1C(Cl)=C(Nc2cccc(O)c2)C(=O)N1Cc1ccccc1 | 74* | i | i | i | i
O=C(Nc1ccccc1N1CCN(C(=O)c2ccccc2)CC1)c1ccc(Cl)cc1 | i | i | i | i | i
CCn1c(=O)n(CCOC)c(=O)c2c3c(sc21)CCCC3 | i | i | i | i | -6*
CN(C)C(CNC(=O)c1ccc2ccccc2c1)c1ccco1 (stereo unspecified) | i | i | 68* | i | i
CC(C)(C)c1ccc(N2C(=N)SCC2=O)cc1 | 33* | i | i | i | i
CC(C)(C)c1cc(/C=N/NC(=O)C[n+]2ccccc2)cc(C(C)(C)C)c1O | i | i | i | i | i
CCc1ccc(C(=O)c2cnc3ccc(OC)cc3c2N2CCN(CC)CC2)cc1 | i | i | 230* | i | i
CCOC(=O)C1=C(C)NC(C)=C(C(=O)OCC)C1c1cccs1 | i | i | i | i | i
CC(=O)O[C@]1(C(C)=O)CC[C@H]2[C@@H]3C[C@H](C)C4=CC(=O)CC[C@]4(C)[C@H]3CC[C@@]21C | i | i | i | i | i
CCCC(=O)c1ccc(N2CCN(C(=O)c3ccccc3)CC2)c(F)c1 | i | i | i | i | i
COC(=O)c1ccc(S(=O)(=O)N2CCN(C)CC2)n1C | i | i | i | i | i
CCOC(=O)c1c(O)cc(C)cc1Nc1ccccc1 | i | i | i | i | i
CCc1cccc(C)c1NC(=S)NCC(c1cccnc1)N(C)C (stereo unspecified) | i | i | 91* | i | i
OC1(c2ccccc2)CN(c2ccccc2)C2=[N+]1CCS2 (stereo unspecified) | i | i | 72* | i | -9*
Cc1nn(-c2cc(N3CCCCCC3)ccc2[N+](=O)[O-])c(=O)c2ccccc12 | i | i | i | i | i
CCOc1cccc(OCCCNCCCOC)c1 | 11* | i | i | i | i
O/N=C/c1cn(-c2ccccc2)nc1-c1ccc2c(c1)OCCO2 | 24* | i | i | i | i
Cc1oc2c(c1C(=O)c1ccccc1)C(=O)C(=O)c1ccccc1-2 | i | i | i | i | -6*
SMILES | TRPC4 PAM | TRPC6 inhibitor | TRPC4 agonist | TRPC6 activator | TRPC4 inh
Cc1cc(NC(=O)c2cc(-c3cccs3)nc3ccccc23)no1 | i | i | i | i | -6*
CC(C)c1c(O)nc(SCC(=O)N2CCCCC2)[nH]c1=O | 10* | i | i | i | i
Cc1cc(C)n(-c2ccc(S(=O)(=O)N3CCCC3)cc2[N+](=O)[O-])n1 | i | i | i | i | i
COc1ccccc1C(=O)C1CCCN(C(=O)c2ccccc2Cl)C1 (stereo unspecified) | i | i | i | i | i
O=C(CC1S/C(=N\S(=O)(=O)c2ccccc2)N(c2ccccc2)C1=O)Nc1ccc(F)cc1 (stereo unspecified) | 10* | i | i | i | i
Cc1ccc(C)c2[nH]c(=O)c(C(c3nnnn3CCc3ccccc3)N3CCOCC3)cc12 (stereo unspecified) | i | i | i | i | i
CCCN(CCC)CC(O)CN1C(=O)N(CN2C(=O)N(CC(O)CN(CCC)CCC)C(=O)C2(C)C)C(C)(C)C1=O (stereo unspecified) | i | i | i | i | i
Cc1ccc(S(=O)(=O)N2CCOCC2)cc1NC(=O)COC(=O)COc1cccc2c1OC(C)(C)C2 | i | i | i | i | i
COc1ccc(CSC2=NCCN2)cc1Cl | 10* | i | i | i | i
N#Cc1c(Nc2ccccc2)sc(C(=O)C2CC2)c1N | i | i | i | i | i
Nc1cc2c3c(cccc3c1)C(=O)N(CCN1CCCC1)C2=O | i | i | i | i | i
C=CCNCCCOc1ccc(Cl)cc1Br | 16* | i | i | i | i
CNCCCCOc1ccccc1-c1ccccc1 | i | i | 52* | i | i
COCCN(C(=O)Cn1nnc2ccccc21)C(C(=O)NC1CCCC1)c1cc(OC)ccc1OC (stereo unspecified) | i | i | i | 24* | i
CS(=O)(=O)N1CCC(C(=O)Nc2ccc(F)cc2)CC1 | i | i | i | i | i
C=CCOc1ccc(Br)cc1CNC(C)(C)CO | i | i | i | i | -7*
COc1ccccc1C(=O)NNC(=S)NC(=O)c1cccs1 | i | i | 137* | i | i
CC[C@@H]1[C@H]2CCCC(=O)N3CC[C@@H](C[C@@H]1OC(=O)Nc1ccccc1)[C@@H]23 | i | i | i | i | i
COc1nccnc1NS(=O)(=O)c1ccc(NC(=O)c2cccc(C)c2)cc1 | i | i | i | i | i
N#Cc1c2n(c(=S)n(-c3ccc(OC(F)F)cc3)c1=O)CCCCC2 | 13* | i | i | i | i
Cc1cc(Br)cnc1NC(=S)Nc1ccc(F)cc1F | i | i | i | i | i
O=C(O)c1cc(-c2ccc(/C=c3\sc4nc5ccc(Br)cc5n4c3=O)o2)ccc1Cl | i | i | i | 40* | i
COc1ccc2c(c1)C=C(CN1CCC(CO)(CCc3ccccc3)CC1)CO2 | i | i | i | i | -6*

Compound activity: PubChem, Johns Hopkins Ion Channel Center
